From ChEMBL document CHEMBL4316598, “Synthesis, antiproliferative and apoptosis induction potential activities of novel bis(indolyl)hydrazide-hydrazone derivatives” (Bioorg Med Chem, 2019) come the findings set out here.

The subject of experiment [1] is MDA-MB-231. Nature of the experiment: Cytotoxicity against human MDA-MB-231 cells assessed as reduction in cell viability after 4 hrs by MTT assay. It counts as functional, cell-based. An outline of the steps:
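MTT: 10,000–20,000 cells/well attached for 16 h, then washed twice with serum-free RPMI. Treated with 1–200 µM for 4 h, 3 parallel runs per concentration. MTT added for 2 h; medium partly removed and isopropanol added. A590 read. Viability = (A treated − A doxorubicin)/(A medium − A doxorubicin)×100. Mean of three experiments, triplicate wells each.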
(In general: Formazan colour is commonly taken as a measure of viable cells.)

Experiment [2] relates to Detroit 562. The experiment is described as follows: Cytotoxicity against human Detroit 562 cells assessed as reduction in cell viability after 4 hrs by MTT assay. It counts as functional, cell-based.
Experiment [3] concerns MCF7. Nature of the experiment: Induction of apoptosis in human MCF7 cells assessed as early apoptotic cells at 1 uM after 12 hrs by annexin-V FITC/propidium iodide staining based flow cytometric analysis relative to control. Format: functional. The method in brief: (§1)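 Cells were grown in DMEM with 10% heat-inactivated FBS at 37 °C and 5% CO₂, then plated at 500,000 cells/well in 24-well plates. They were treated from a DMSO stock (DMSO ≤0.1%) for 8, 12 or 16 h. After a PBS wash, cells were resuspended in binding buffer (10 mM HEPES pH 7.4, 2.5 mM CaCl₂, 140 mM NaCl, 0.1% BSA), stained 40 min with FITC-annexin V, then with PI, and run on the flow cytometer immediately. Values are the mean of three independent experiments.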
In general terms: Flow cytometry measures light scatter and fluorescence of single cells or particles in a stream.

The test system of experiment [4] is MCF7. Nature of the experiment: Induction of apoptosis in human MCF7 cells assessed as early apoptotic cells at 1 uM after 16 hrs by annexin-V FITC/propidium iodide staining based flow cytometric analysis relative to control. It counts as functional. The method in brief: as §1
Experiment [5] deals with HeLa. The experiment is described as follows: Induction of apoptosis in human HeLa cells assessed as late apoptotic cells at 1 uM after 12 hrs by annexin-V FITC/propidium iodide staining based flow cytometric analysis relative to control. Format: functional. The method in brief:
as §1

Experiment [6] deals with MCF7. Nature of the experiment: Induction of ROS generation in human MCF7 cells at 5 uM after 8 hrs by DCFH-DA staining-based fluorescence spectrophotometric analysis relative to control. It counts as functional. An outline of the steps: (§2)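 DCFH-DA ROS: HeLa or MCF-7 cells at 2×10^6/well cultured 12 h, treated 4 or 8 h; t-BHP (10 μM) is the positive control. DCFH-DA 10 μM added for 10 min at 37 °C, cells washed twice with PBS. Fluorescence read at ex 485/em 520 nm. For the NAC arm, NAC (5 mM) is added to the medium before treatment.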

For experiment [7], the system named is HeLa. Nature of the experiment: Induction of ROS generation in human HeLa cells at 5 uM after 4 to 8 hrs in presence of NAC by DCFH-DA staining-based fluorescence spectrophotometric analysis. It counts as functional, cell-based. An outline of the steps:
as §2

Experiment [8] has as its system MCF7. Nature of the experiment: Induction of ROS generation in human MCF7 cells at 5 uM after 4 to 8 hrs in presence of NAC by DCFH-DA staining-based fluorescence spectrophotometric analysis. It counts as functional, cell-based. An outline of the steps:
as §2

The test system of experiment [9] is HeLa. The experiment is described as follows: Induction of nitric oxide production in human HeLa cells measured over 8 hrs by Griess reaction based assay. It counts as functional, cell-based. The method in brief: (§3)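 Cells seeded at 2×10^6 cells/well for 12 h, then exposed to 1, 5 and 10 μM compound for 8 h at 37 °C. Culture supernatant mixed with Griess reagent (0.002% N-1-naphthyl-ethylenediamine dihydrochloride, 0.5% sulfanilic acid, 14% glacial acetic acid). Nitrite read by absorbance at 550 nm and compared with vehicle group.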
For orientation: Griess reagent forms a coloured azo dye with nitrite.

Experiment [10] relates to MCF7. Nature of the experiment: Induction of nitric oxide production in human MCF7 cells at 1 uM measured over 8 hrs by Griess reaction based assay relative to control. It counts as functional. An outline of the steps: as §3
The test system of experiment [11] is MCF7. Nature of the experiment: Induction of nitric oxide production in human MCF7 cells at 5 uM measured over 8 hrs by Griess reaction based assay relative to control. Format: functional. An outline of the steps:
as §3

In experiment [12] the test system is MCF7. Nature of the experiment: Induction of caspase-dependent apoptosis in human MCF7 cells assessed as activation of caspase-3 at 1 to 3 uM after 24 hrs by Western blot analysis. Format: functional, cell-based. An outline of the steps:
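Cleaved caspase-3 immunoblot. Cells were exposed at 1, 3 and 5 µM for 24 h at 37 °C, with paclitaxel 3 µM as positive control. Lysis was in ice-cold Triton X-100 buffer, and protein was measured by BCA. Lysates were separated by electrophoresis, transferred to nitrocellulose and blocked in milk. Primary antibody was applied overnight at 4 °C and secondary for 1 h at 28 °C. Detection was by enhanced chemiluminescence.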

Experiment [13] deals with MCF7. Nature of the experiment: Induction of caspase-dependent apoptosis in human MCF7 cells assessed as activation of caspase-6 at 1 to 3 uM after 24 hrs by Western blot analysis. Format: functional, cell-based. The method in brief: (§4)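 Cells were treated at 1, 3 and 5 µM for 24 h at 37 °C. Lysis was in ice-cold Triton X-100 buffer with protease and phosphatase inhibitors; nuclear proteins were extracted separately. Protein was quantified by BCA. Lysates were separated by electrophoresis, transferred to nitrocellulose and blocked in non-fat milk for 1 h. Primary antibody was applied overnight at 4 °C and secondary for 1 h at 28 °C. Detection was by enhanced chemiluminescence.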

Experiment [14] relates to HeLa. The experiment is described as follows: Induction of caspase-dependent apoptosis in human HeLa cells assessed as activation of caspase-6 at 1 to 3 uM after 24 hrs by Western blot analysis. It counts as functional, cell-based. An outline of the steps:
as §4

Experiment [15] concerns MCF7. The experiment is described as follows: Induction of apoptosis in human MCF7 cells assessed as change in Bid level at 1 to 3 uM after 24 hrs by Western blot analysis. It counts as functional, cell-based. An outline of the steps:
as §4

In experiment [16] the test system is MCF7. The experiment is described as follows: Induction of apoptosis in human MCF7 cells assessed as up-regulation of total p53 level at 5 uM after 12 hrs by sandwich ELISA. Format: functional, cell-based. The method in brief: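 Cells were treated at 5 µM for 12, 24 and 48 h. Lysis was in ice-cold lysis buffer with 1 mM PMSF (5 min on ice), followed by three freeze-thaw cycles and a 10 min spin at 4 °C. Acetylated and total p53 were measured in the supernatant by kit sandwich ELISA, read at 450 nm. The control index is sample absorbance divided by that of untreated cells at the same time. Values are mean ± SD of triplicate experiments.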

Experiment [17] has as its target MAP kinase p38 (Homo sapiens) (UniProt O15264+Q15759+Q16539+P53778). The experiment is described as follows: Activation of MAPK p38 phosphorylation in human MCF7 cells assessed as increase in ratio of phosphorylated p38 to total p38 level at 5 uM in presence of p38 kinase inhibitor […] by ELISA. It counts as cell-based. The method in brief: (§5)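 Cell-based ELISA: HeLa or MCF-7 cells (20×10^3/well) grown overnight at 37 °C, 5% CO2, treated with 5 μM, then fixed and blocked. Probed with rabbit anti-total and anti-phospho P38, JNK or ERK1/2 (1:100), then HRP anti-rabbit IgG. Result is the phospho/total ratio; inhibitor arms use […], […] or SP600125. n=3.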

In experiment [18] the target is c-Jun N-terminal kinase, JNK (Homo sapiens) (UniProt P45983+P53779+P45984). The experiment is described as follows: Activation of JNK phosphorylation in human HeLa cells assessed as increase in ratio of phosphorylated JNK to total JNK level at 5 uM by ELISA. It counts as cell-based. An outline of the steps:
as §5

In experiment [19] the test system is MCF7. Nature of the experiment: Induction of ERK/MAPK signal transduction pathway in human MCF7 cells assessed as increase in p53 phosphorylation. Format: cell-based.

Active and inactive are the calls of the source. The rule behind the calls is not given here.

As a reminder, the IC50 is the concentration that gives 50% inhibition. Turning to `Cn1cc(/C=N\NC(=O)c2cn(C)c3ccc(Br)cc23)c2ccccc21`, the Activity result in [1] was “Dose-dependent effect”; in [2] it was “Dose-dependent effect”; in experiment [3], 21.18%; in experiment [4], 16.41%; in experiment [5] it was 18.42%; in experiment [6] it was 48.3%. In addition, the Activity entry is “Dose-dependent effect” in experiment [9], 32.1% in [10] and 48.9% in experiment [11]. Also, the IC50 is 5.49 µM in [1] (MDA-MB-231, 4 h) and 22.7 µM in experiment [2] (Detroit 562, 4 h). The outcome in [7], in [8], in [12], in [13], in [14] and in experiment [15] was inactive. Further, the outcome in experiment [17] was inactive. For the same compound, the outcome in experiment [16], in [18] and in [19] was Active.
